Screens from PubChem.
SENP7 inh: SENP7 protease inhibitors, primary screen, biochemical, luminescence, uHTS | Sentrin-specific protease 7 (Homo sapiens), Q9BQF6 | recombinant SENP7, Z-RLRGG-aminoluciferin luminescence, 40 min | inhibition, % at 5 µM | actives 1.5% (n = 330,000);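 active = inhibition above about 50% at the single test dose, limit read from the data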
SENP1 inh: human SENP1 catalytic domain inhibitors, primary screen, biochemical, FRET, uHTS. recombinant SENP1 catalytic domain, CyPet-SUMO1-YPet FRET cleavage. inhibition, % at 10 µM. actives 0.21% (n = 360,000);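 active = inhibition at least 30% at 10 µM, raw YFP signal under a set limit, fluorescence ratio 0.5 to 1.5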
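Assay system – human recombinant His6-tagged SENP1 catalytic domain enzyme · Input – SENP1 enzyme, 20 pM final · Buffer or medium – Tris pH 8 buffer plus EDTA, NaCl, BME, BSA, NP40, catalase · Schedule – 50 min reaction at room temperature · Technique – FRET read of cyan and yellow fluorescence · Control set – no-enzyme wells low, DMSO-plus-enzyme wells high control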
SENP6 inh: SENP6 protease inhibitors, primary screen, biochemical, luminescence, uHTS. Sentrin-specific protease 6 (Homo sapiens), Q9GZR1. Recombinant SENP6 catalytic domain, aminoluciferin luminescence. inhibition, % at 10 µM. actives 1.8% (n = 330,000);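 active = inhibition above about 50% at the single tested dose, limit read from the data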
SENP8 block-1: human SENP8 protease inhibitors, primary screen, biochemical, fluorescence, Nedd8 protein substrate, uHTS; recombinant SENP8; inhibition, % at 20 µM; actives 0.64% (n = 360,000); AID 602440, 2012; in the data active = inhibition mostly above about 40%, no sharp cut-off; inactive = mostly below about 27%
Apaf-1 inh: inhibitors of human Apaf-1 apoptosome, primary screen, biochemical, DEVD-Rh110 fluorescence, uHTS; Apoptotic protease-activating factor 1 (Homo sapiens), O14727; reconstituted apoptosome caspase-3 activity; inhibition, % at 20 µM; actives 0.71% (n = 330,000); AID 489030, 2010; active = inhibition of at least 40% at 20 µM
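Material: reconstituted apoptosome with Apaf-1, cytochrome c, caspase-9, procaspase-3, dATP / Buffer or medium: pH 7.5 Hepes buffer with CHAPS, BSA, DTT / Also added: cytochrome c with DEVD-Rh110 / Schedule: compound with Apaf-1, dATP, procaspase-3 30 min, then 50 min reaction, room temperature / Technique: rhodamine 110 fluorescence at Ex 480/Em 540 nm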
SENP8 block-2: SENP8 protease inhibitors, primary screen, biochemical, luminescence; AID 2540, 2010; actives 1.2% (n = 330,000); inhibition, % at 10 µM; purified SENP8, Z-RLRGG-aminoluciferin cleavage; Sentrin-specific protease 8 (Homo sapiens), Q96LD8; in the data active = inhibition above about 50%
SENP8 conf: human SENP8 protease inhibitors, confirmation, biochemical, Nedd8 protein substrate, single concentration | shares compounds with SENP8 block-1 | purified SENP8, Nedd8-AMC/pro-Nedd8 cleavage fluorescence, 30 min | inhibition, % at 25 µM | actives 15% (n = 1,400) | AID 624319, 2012; in the data active = inhibition mostly above about 39%, no sharp cut-off; inactive = mostly below about 34%
A number is an active result; i = inactive; nt = no result given. Only some compounds are listed: those with a hit (about 2.9% of all), similar ones and a draw of the others.

SMILES	SENP7 inh	SENP1 inh	SENP6 inh	SENP8 block-1	Apaf-1 inh	SENP8 block-2	SENP8 conf
O=[N+]([O-])c1cc(S(=O)(=O)N2CCCC2)ccc1N/N=C/c1ccncc1	i	i	i	47	i	i	i
Cc1noc(C)c1COc1ccccc1C(=O)NC1CCC(C)CC1 (stereo unspecified)	i	i	i	i	i	i	nt
O=[N+]([O-])c1ccc(Br)c(CN2CCN(c3ncc(Cc4ccccc4)cn3)CC2)c1	nt	i	nt	i	nt	nt	nt
CCOc1ccc(N2C(=O)Cc3ccccc3C2=O)cc1	i	i	i	75	i	i	i
CCOC(=O)CC(=O)Nc1ccc(C)cc1	i	i	i	40	i	i	i
O=C1Nc2ccccc2N=C(c2ccccc2)C1N(C(=O)c1ccnc2ccccc12)c1ccccc1 (stereo unspecified)	nt	i	nt	i	nt	nt	nt
CCCCCCN1C=CC(=C/C=C(\C#N)C(=O)OCC)C=C1	i	i	i	36	i	i	i
[O-]C1=N/[N+](=C/c2ccccc2Cl)CC1	i	i	i	50	i	i	i
CCN(CC)c1ccc(C=Nc2ccc(N(C)C)cc2)c(O)c1	i	i	i	52.5	44.5	i	i
O=C(c1cc(-c2ccccc2Cl)on1)N1CCN(C(=O)c2ccco2)CC1	i	i	i	42.6	i	i	i
CCCN1C=CC(=CC=C(C#N)C#N)C=C1	i	i	i	50	i	i	i
CSc1nnc(C)c(/C=C/NOCc2cccc(F)c2)n1	i	i	i	40	i	i	57
Cc1cc(C(=O)N/N=C/c2cccnc2)c(C)o1	i	i	i	41	i	i	i
Cc1ccc(OCCCC(=O)N(C)CC(=O)Nc2ccccc2Br)cc1	i	i	i	37	i	i	i
Cc1cc(C)n(-c2cc(N3CCN(C(=O)c4ccccc4C)CC3)ccc2[N+](=O)[O-])n1	i	i	i	53	i	i	i
COc1ccc(NC2CCCN(C(=O)CSc3ccccn3)C2)cc1OC (stereo unspecified)	i	i	i	28	i	i	i
N#Cc1ccc(NC(=O)CCc2nc3ccccc3s2)cc1	i	i	i	i	i	i	nt
CCC1=NN(C(=O)c2ccc([N+](=O)[O-])cc2)C(O)(c2ccccc2)C1 (stereo unspecified)	i	i	i	50	i	i	i
Cc1c(N=C2N=C(NC(=O)c3cccs3)c3ccccc32)c(=O)n(-c2ccccc2)n1C	i	i	i	60	i	i	i
O=C(Cn1cc(C(F)(F)F)ccc1=O)Nc1ccc2c(c1)OCO2	nt	i	nt	i	nt	nt	nt
COc1ccccc1N(CC(=O)NC1CCCC1)C(=O)c1csnn1	i	i	i	45	i	i	i
COc1ccc(CCC(C)NC2CCCCCCC2)cc1 (stereo unspecified)	i	i	i	49	i	i	i
CSc1cc(C)n(-c2ccc(Cl)cc2)c(=S)c1C(C)=O	i	i	i	41.9	i	i	i
Cc1cccc(C)c1NC(=O)C(C1CC1)n1c(-c2ccc(=O)[nH]c2)nc2ccccc21 (stereo unspecified)	nt	i	nt	i	nt	nt	nt
O=C(Nc1ccccc1)c1cc(C2CCCCN2C(=O)CCc2ccccc2)on1 (stereo unspecified)	nt	i	nt	i	nt	nt	nt
SMILES	SENP7 inh	SENP1 inh	SENP6 inh	SENP8 block-1	Apaf-1 inh	SENP8 block-2	SENP8 conf
O=C1CN(C(=O)COC(=O)COc2ccccc2)c2ccccc2N1	i	i	i	i	i	i	nt
COc1ccc(CSc2nnnn2-c2ccc(C(N)=O)cc2)cc1[N+](=O)[O-]	i	i	i	i	i	i	nt
Cc1nc2ccc(NC(=O)CSc3ccccc3)cc2s1	i	i	i	i	i	i	nt
O=C(C[C@@H]1CC[C@H](NS(=O)(=O)c2ccccc2F)[C@@H](CO)O1)NCCCN1CCOCC1	nt	i	nt	i	nt	nt	nt
Cc1cc(C)cc(NS(=O)(=O)CCCS(=O)(=O)Nc2cc(C)cc(C)c2)c1	nt	i	nt	i	nt	nt	nt
O=C(C[C@H]1C[C@@H]2c3cc(NC(=O)c4ccc5c(c4)OCO5)ccc3O[C@@H]2[C@H](CO)O1)NCc1cc(F)ccc1F	nt	i	nt	i	nt	nt	nt
Nc1nonc1OCCN1CCN(c2ccc([N+](=O)[O-])c3cccnc23)CC1	i	i	i	47	i	i	i
CCC(C)N(C)C1CCN(C(=S)Nc2cccc(SC)c2)CC1 (stereo unspecified)	i	i	i	43	i	i	i
CC(=O)OC1CCC2(C)C(=CCC3C2CCC2(C)C3CC3OC4(CCC(C)CN4)C(C)C32)C1 (stereo unspecified)	i	i	i	51	i	i	i
O=C(Nc1ccc2c(c1)OCCO2)C1c2ccccc2OCC(=O)N1CC(F)(F)F (stereo unspecified)	nt	i	nt	i	nt	nt	nt
Cc1ccc(S(=O)(=O)n2c(N)nc3ccccc32)cc1	i	i	i	i	i	i	nt
Cc1ccc(C(=O)CCC(=O)N(C)CC(=O)Nc2ccccc2Br)cc1	i	i	i	i	i	i	nt
Cc1oc(/N=C/c2ccccc2)c(C#N)c1C	i	i	i	i	i	i	nt
COCCN(C(=O)COC(=O)CCC1CCCCC1)c1c(N)n(Cc2ccccc2)c(=O)[nH]c1=O	nt	i	nt	i	nt	nt	nt
COc1cccc(OC)c1C(=O)Nc1ccc(S(=O)(=O)N2CCCCC2)cc1	i	i	i	i	i	i	nt
Cc1nnc2n(-c3ccccc3)c(=O)c3ccccc3n12	i	i	i	41	i	i	i
Cc1cc2nc(C(C)(C)C)c(Cc3ccsc3)n2c(C)c1Br	nt	i	nt	i	nt	nt	nt
Cc1nn(Cc2ccc(Cl)c(Cl)c2)c(C)c1NC(=O)c1cn(-c2ccccc2)nc1-c1ccccc1	i	i	i	40	i	i	i
O=C(Nc1c(-c2ccccc2)[nH][nH]c1=O)c1ccc(Br)cc1	nt	i	nt	58.1	nt	nt	i
CC(=O)Nc1ccc(C(=O)O)cc1	i	i	i	46	i	i	i
CCNC(=O)C1CCCN(C(=O)c2ccc(C(=O)OC)cc2)CC1 (stereo unspecified)	nt	i	nt	i	nt	nt	nt
O=C(CS(=O)(=O)Cc1ccccc1)N1CCc2ccccc2C1	i	i	i	50	i	i	76
COc1ccc(/C=N/NS(=O)(=O)c2ccccc2)cc1OC(=O)c1ccc(C)cc1	i	i	i	41	i	i	i
CC(C)=CCc1c2c(c3occ(-c4ccc(O)cc4)c(=O)c3c1O)C=CC(C)(C)O2	i	i	i	43	i	i	i
